Fewer inactive variants are shown than the library holds.
B1: tRNA (parent)
chain: GUUCCGUUGGCGUAAUGGUAACGCGUCUCCCUCCUAAGGAGAAGACUGCGGGUUCGAGUCCCGUACGGAACG

Variants of: B1
Assay: yeast fitness relative to wild type (ratio to wild type); higher = fitter; tRNA-Arg(CCU), competitive growth, 37 C, YPD
How it was run: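 For this measurement, the tRNA-Arg(CCU) gene was varied by chemical synthesis at a 3% per-site mutation rate across 69 sites, and each variant was placed at the native genomic locus in Saccharomyces cerevisiae. The pooled strains went through a 24-hour competition in YPD at 37°C in six parallel replicates, with amplicons from start and end populations read by 100-nucleotide paired-end sequencing. Darwinian fitness relative to wild type followed from the change in each genotype's frequency. Genotypes needed ≥ 100 starting reads, and estimates < 0.5 were set to 0.5.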
Work on GUUCCGUUGGAGUAAUGGUAACGCGUAUUCCUCCUAAGGAGAAGACUGCGGGUUCGAAUCCCGUACGGAACG yielded a yeast fitness of no more than 0.5.
GUUCCGUUGGAGUAAUGGUAACGCGUAUCCCUGCUAAGGAGCAGACUGCGGGUUCGAGUCCCGUAUGGAACG showed a yeast fitness of no more than 0.5.
GUUCCGUUGGAGUAAUGGUAACGCGUAUCCCUCCUAAGGAGAAGACUGCGGGUUUGAGUCCCAUACCGAACG gave a yeast fitness of no more than 0.5.
For GUUCCGUUGGAGUAAUGGUAACGCGUAUCCCUCCUAAGGAGAAGACUGCGGGUUCGAGUCCCGUACAGAACG, the yeast fitness was 0.626.
GUUCCGUUGGAGUAAUGGUAACGCGUGUCCCUCCUAAGGAGAAGACUGCGGGUUCGAGUCCCGUACGGAACG gave a yeast fitness of 0.589.
Work on GUUCCGUUGGAGUAAUGGUAACGCGUGUCCCUCCUAAGGAGAAGACUGCGGGUUAGAGUCGCGUACGGAACG yielded a yeast fitness of no more than 0.5.
In the case of GUUCCGUUGGAGUAAUGGUAACGCGUGUCCCUCCUAAGGAGAAGACUGCGGGUUCGAGUCACGUACGGAACG, the yeast fitness is reported as no more than 0.5.
Work on GUUCCGUUGGAGUAAUGGUAACGCGUGUCCCUCCUAAGGAGAAGACUGCGGGUUCGAGUCCCGUACCGAACG yielded a yeast fitness of no more than 0.5.
GUUCCGUUGGAGUAAUGGUAACGCGUGUCCCUCCUAAGGAGAAGACUGCGGGUUCGAGUCCCGUACGAAACG gave a yeast fitness of no more than 0.5.
With GUUCCGUUGGAGUAAUGGUAACGCGUGUCCCCUCUAAGGAGAAGACUGCGGGUUCGAGUCCUGUGCGGAACG the yeast fitness was no more than 0.5.
GUUCCGUUGGAGUAAUGGUAACGCGUGUCCCUCCAAAGGAGAUGACUGCGGGUUCGAGUCCCGUACGGAACG showed a yeast fitness of no more than 0.5.
GUUCCGUUGGAGUAAUGGUAACGCGUGUCCCUCCAAAGGAGAUGACUGCGGGUCCGAGUCCCGUGCGAAACG showed a yeast fitness of no more than 0.5.
With GUUCCGUUGGAGUAAUGGUAACGCGUGUCCCUCCUAAGGAGAAGACUGCGGGUUCGAGACCCGUACGGAACG the yeast fitness was no more than 0.5.
In the case of GUUCCGUUGGAGUAAUGGUAACGCGUUUCCCUCCUGAGGAGAAGACUGAGGGUUCGAGUCCCGUACGGAACG, the yeast fitness is reported as no more than 0.5.
For GUUCCGUUGGAGUAAUGGUAACGCGUUUCCCUUCCAAGGAGAAGACUGCGGGUUCGAGUCGCGUGCGGAACG, the yeast fitness was no more than 0.5.
GUUCCGUUGGAGUAAUGGUAACGCGUUUCCCUUCCAAGGAGAAGACUGCGGGUUCGAGUCCUGUGCGGAACG gave a yeast fitness of no more than 0.5.
In the case of GUUCCGUUGGAGUAAUGGUAACGCGUUUCCCUCCUAAGGAGAAGAGUGCGGGUUCGAGUCCCGUACGGAACG, the yeast fitness is reported as 0.524.
GUUCCGUUGGAGUAAUGGUAACGCGUUUCCCUCCUAAGGAGAAGACUGAGGGUUCGAGUCCCGUACGGAACG showed a yeast fitness of 0.752.
With GUUCCGUUGGAGUAAUGGUAACGCGUUUCCCUCCUAAGGAGAAGACUGCGGGUUCGAGUGCCGUACGGAACG the yeast fitness was 0.532.
For GUUCCGUUGGAGUAAUGGUAACGCGUUUCCCUCCUAAGGAGAAGACUGCGGGUUCGAGUCGCGUACGGAACG, the yeast fitness was no more than 0.5.
Work on GUUCCGUUGGAGUAAUGGUAACGCGUUUCCCUCCUAAGGACGAGACUGCGGGUUCGAGUGCCGUACGGAACG yielded a yeast fitness of no more than 0.5.
For GUUCCGUUGGAGUAAUGGUAACGCGUUUCCCUCCUAAGGAGAAUACUGCGGGUUCGAGUCCCGGGCGGAACG, the yeast fitness was 0.593.
Variant GUUCCGUUGGAGUAAUGGUAACGCGUUUCCCUCCUAAGGAGAAGACUGCGGGUUCCAGUCCCGUACGGAACG has a yeast fitness of no more than 0.5.
Work on GUUCCGUUGGAGUAAUGGUAACGCGUCUACCUCCUAAGGAGGAGACUGCGGGUUCGAGUCCCGUACGGAACG yielded a yeast fitness of no more than 0.5.
For GUUCCGUUGGAGUAAUGGUAACGCGUCUACCUCCUAAGGAGAAGACUGCGGGUUCGGGUCCCGUCCGGAACG, the yeast fitness was no more than 0.5.
Work on GUUCCGUUGGAGUAAUGGUAACGCGUCUACCUCCUAAGGAGAAGAAUGCGGGUUCGAGUCCCGUACGGAGCG yielded a yeast fitness of 0.541.
Work on GUUCCGUUGGAGUAAUGGUAACGCGUCUACCUCCUAAGGAGAAGACUGCGGCUUCGAGUCCCGUACGCAACG yielded a yeast fitness of no more than 0.5.
GUUCCGUUGGAGUAAUGGUAACGCGUCUACCUCCUAAGGAGAAGACUGCGGGUUCAAGUCCCGUAGGGAACG showed a yeast fitness of no more than 0.5.
Variant GUUCCGUUGGAGUAAUGGUAACGCGUCUACCUCCUAAGGAGAAGACUGCGGGUUCGAGUCCCGUACCGAACG has a yeast fitness of no more than 0.5.
Work on GUUCCGUUGGAGUAAUGGUAACGCGUCUACCCCCUAAGGAGAAGACUGCGGGUUCGAGUCCCGUAUGGAACG yielded a yeast fitness of no more than 0.5.
Variant GUUCCGUUGGAGUAAUGGUAACGCGUCUGCCUCCUAAGGAGAAGACUGCGGGUUCGAGUCCCGUACGGAACG has a yeast fitness of 0.654.
Work on GUUCCGUUGGAGUAAUGGUAACGCGUCUGCCUCCUAAGGAGAAGACUGCGGGUUCGGGUCCCGUACGGAACG yielded a yeast fitness of no more than 0.5.
GUUCCGUUGGAGUAAUGGUAACGCGUCUGCCUCCUAAGGAGAAGACUGCGGGUUCGGGUCCCGUAAGGAACG gave a yeast fitness of no more than 0.5.
Work on GUUCCGUUGGAGUAAUGGUAACGCGUCUGCCUCCUAAGGAGAAGACUGCGGGUUCGAGUCCCGUUCGAAACG yielded a yeast fitness of no more than 0.5.
GUUCCGUUGGAGUAAUGGUAACGCGUCUGCCUCCUAAGGAGAAGACUGCGGGUACGAGUCCCGUACGGAACG gave a yeast fitness of 0.69.
GUUCCGUUGGAGUAAUGGUAACGCGUCUUCCUCCUAAGGAGACGACUGCGGGUUCGAGUCCCGUACGGAACG gave a yeast fitness of 0.599.
In the case of GUUCCGUUGGAGUAAUGGUAACGCGUCUUCGUCCUAAGGAGAAGACUGCGGGUUCGACUCCCGUACGGAACG, the yeast fitness is reported as no more than 0.5.
Work on GUUCCGUUGGAGUAAUGGUAACGCGUCUUCCUUCUAAGGAGAAGACUGCGGGUUCGAGUCCCGUACGGAACG yielded a yeast fitness of no more than 0.5.

Source: the RNAGym collection of RNA variant scans (doi:10.1126/science.aae0568)
